Data published in ChEMBL document CHEMBL1132225, “Novel antidiabetic and hypolipidemic agents. 3. Benzofuran-containing thiazolidinediones” (J Med Chem, 1999).
“And” between values parts separate entries of the source, which are not always exact repeats. Identical values can stand only once. Values belong to the molecule of their own block, whether it stands above or below them. The source made the active and inactive calls. No cut-off for these calls is given here.

How the values were obtained:
Mus musculus [1] = test: Percent reduction of plasma glucose (PG) after 6 days of treatment. It is the mean of standard deviation observed in plasma glucose (PG) in db/db mice at dose of 30 mg/kg/day; format: functional; settings: route oral
Mus musculus [2] = test: Percent reduction in plasma triglyceride (TG) after 6 days of treatment. It is the mean of standard deviation observed in plasma triglyceride (TG) in db/db mice at dose of 30 mg/kg/day; format: functional; settings: route oral
Mus musculus [3] = test: Percent reduction of plasma glucose (PG) after 6 days of treatment. It is the mean of standard deviation observed in plasma glucose (PG) in db/db mice at dose of 100 mg/kg/day; NA = Not Active; format: functional, organism-based
Mus musculus [4] = test: Percent reduction in plasma triglyceride (TG) after 6 days of treatment. It is the mean of standard deviation observed in plasma triglyceride (TG) in db/db mice at dose of 100 mg/kg/day; NA = Not Active; format: functional
Mus musculus [5] = test: Percent reduction of plasma glucose (PG) after 6 days of treatment. It is the mean of standard deviation observed in plasma glucose (PG) in db/db mice at dose of 200 mg/kg/day; format: functional; settings: route oral
Mus musculus [6] = species: Mus musculus; test: Percent reduction of plasma glucose after 6 days of treatment (various doses).; format: functional
Mus musculus [7] = test: Percent reduction in plasma triglyceride (TG) after 6 days of treatment. It is the mean of standard deviation observed in plasma triglyceride (TG) in db/db mice at dose of 200 mg/kg/day; NA = Not Active; format: functional, organism-based
Mus musculus [8] = species: Mus musculus; test: The compound was tested for percent reduction of plasma triglyceride after 6 days of treatment; Not Active; format: functional, organism-based
[9] = Pharmacokinetic Parameter, AUC (0-infinity) is the area under the plasma concentration versus time curve extrapolated to infinity in Female Wistar Rats at 100 mg/kg by po administration; format: ADME, organism-based; set-up: time infinity, dose 100 mg/kg, route oral; settings: rat, read-out: AUC 0-infinity
[10] = Pharmacokinetic Parameter, Cmax is observed maximum plasma concentration in Female Wistar Rats at 100 mg/kg by po administration; format: ADME, organism-based; set-up: dose 100 mg/kg, route oral; settings: rat
[11] = Pharmacokinetic Parameter, Kel is elimination rate constant in Female Wistar Rats at 100 mg/kg by po administration; format: ADME, organism-based; set-up: dose 100 mg/kg, route oral; settings: rat, in vivo
[12] = Pharmacokinetic Parameter, half life period measured in Female Wistar Rats at 100 mg/kg by po administration; format: ADME, organism-based; set-up: dose 100 mg/kg, route oral; settings: rat, in vivo
[13] = Pharmacokinetic Parameter, Tmax is the time at which maximum concentration (Cmax) is reached in Female Wistar Rats at 100 mg/kg by po administration; format: ADME, organism-based; set-up: dose 100 mg/kg, route oral; settings: rat, in vivo
[14] = Pharmacokinetic Parameter, AUC (0-t) is the area under the plasma concentration versus time curve in Female Wistar Rats at 100 mg/kg by po administration; format: ADME, organism-based; set-up: dose 100 mg/kg, route oral; settings: rat
Mus musculus [15] = species: Mus musculus; test: The compound was tested for percent reduction of plasma triglyceride after 6 days of treatment.; format: functional; set-up: concentration or dose not given beside the values
[16] = target: T1, Peroxisome proliferator-activated receptor alpha (Homo sapiens) (UniProt Q07869); test: Compound was tested for fold transactivation of human Peroxisome proliferator activated receptor alpha at 50 uM
T1 sequence (whole entry): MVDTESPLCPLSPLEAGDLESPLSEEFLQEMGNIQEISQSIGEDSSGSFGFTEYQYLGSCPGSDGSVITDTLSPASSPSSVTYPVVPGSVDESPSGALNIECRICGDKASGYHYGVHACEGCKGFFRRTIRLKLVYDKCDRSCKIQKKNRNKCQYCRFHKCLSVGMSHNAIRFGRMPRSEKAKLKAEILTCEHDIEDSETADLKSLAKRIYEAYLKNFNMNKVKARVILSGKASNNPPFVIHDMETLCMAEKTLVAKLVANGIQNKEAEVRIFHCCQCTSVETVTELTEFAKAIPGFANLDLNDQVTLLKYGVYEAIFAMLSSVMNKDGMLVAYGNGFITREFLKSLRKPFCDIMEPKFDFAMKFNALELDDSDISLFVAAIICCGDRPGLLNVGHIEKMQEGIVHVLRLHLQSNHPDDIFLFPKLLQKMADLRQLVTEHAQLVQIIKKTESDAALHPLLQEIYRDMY

[17] = target: T2, Peroxisome proliferator-activated receptor gamma (Homo sapiens) (UniProt P37231); test: The fold activation against 1 amino acids 174-475)
T2 sequence (whole entry): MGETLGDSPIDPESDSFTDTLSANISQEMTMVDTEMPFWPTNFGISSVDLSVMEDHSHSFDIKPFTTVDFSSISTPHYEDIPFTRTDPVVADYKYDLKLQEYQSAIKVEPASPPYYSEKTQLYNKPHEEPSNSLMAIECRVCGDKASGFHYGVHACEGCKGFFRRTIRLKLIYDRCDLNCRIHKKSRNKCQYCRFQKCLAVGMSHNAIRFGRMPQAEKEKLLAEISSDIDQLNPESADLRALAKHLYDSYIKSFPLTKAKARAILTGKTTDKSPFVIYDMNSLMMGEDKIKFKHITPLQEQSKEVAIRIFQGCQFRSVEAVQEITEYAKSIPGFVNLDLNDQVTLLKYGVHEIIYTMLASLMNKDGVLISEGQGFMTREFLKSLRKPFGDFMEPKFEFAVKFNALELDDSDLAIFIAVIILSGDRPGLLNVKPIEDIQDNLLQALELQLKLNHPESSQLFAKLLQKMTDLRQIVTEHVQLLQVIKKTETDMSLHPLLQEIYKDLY

Mus musculus [18] = test: Percent reduction of plasma glucose (PG) after 6 days of treatment. It is the mean of standard deviation observed in plasma glucose (PG) in db/db mice at dose of 100 mg/kg/day; format: functional; settings: route oral
[19] = target: T1, Peroxisome proliferator-activated receptor alpha (Homo sapiens); test: The fold activation against 50 u M Peroxisome proliferator activated receptor alpha(amino acids 167-468)
Mus musculus [20] = species: Mus musculus; test: The compound was tested for percent reduction of plasma triglyceride after 6 days of treatment; not active; format: functional, organism-based
Mus musculus [21] = test: Percent reduction in plasma triglyceride (TG) after 6 days of treatment. It is the mean of standard deviation observed in plasma triglyceride (TG) in db/db mice at dose of 100 mg/kg/day; format: functional; settings: route oral
Rattus norvegicus [22] = species: Rattus norvegicus; test: The AUC(0-infinity) values in female wistar rats.; format: ADME, organism-based; set-up: time infinity; settings: in vivo
[23] = The Cmax values in female wistar rats.; format: ADME, organism-based; settings: rat, in vivo
Mus musculus [24] = test: Percent reduction of plasma glucose (PG) after 6 days of treatment. It is the mean of standard deviation observed in plasma glucose (PG) in db/db mice at dose of 30 mg/kg/day; NA = Not Active; format: functional, organism-based
[25] = The half life period in female wistar rats.; format: ADME, organism-based; settings: rat, in vivo
How it was run: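 Female Wistar rats (200–225 g), fasted 12 h overnight with water, fed 3 h post-dose; single 100 mg/kg oral dose as 0.5% CMC suspension. Retro-orbital blood sampled at multiple times; 0.2 mL plasma extracted, analysed by reverse-phase C18 HPLC with internal standard. Parameters by noncompartmental analysis; mean ± SD, n = 4.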

[26] = The Kel values in female wistar rats.; format: ADME, organism-based; settings: rat, in vivo
[27] = The Tmax values in female wistar rats.; format: ADME, organism-based; settings: rat, in vivo
Mus musculus [28] = test: Percent reduction in plasma triglyceride (TG) after 6 days of treatment. It is the mean of standard deviation observed in plasma triglyceride (TG) in db/db mice at dose of 30 mg/kg/day; NA = Not Active; format: functional, organism-based
Rattus norvegicus [29] = species: Rattus norvegicus; test: The AUC(0-t)values in female wistar rats.; format: ADME, organism-based; settings: in vivo
Mus musculus [30] = test: Percent reduction in plasma triglyceride (TG) after 6 days of treatment. It is the mean of standard deviation observed in plasma triglyceride (TG) in db/db mice at dose of 200 mg/kg/day; format: functional; settings: route oral

Structure (SMILES): Cc1c(C)c2c(c(C)c1OCc1ccccc1)C(CN1CCC[C@H]1COc1ccc(CC3SC(=O)NC3=O)cc1)C(C)(C)O2.O=C(O)/C=C\C(=O)O (some centres not stated)
PG (Mus musculus [1]): 24% | TG (Mus musculus [2]): 64%

Structure (SMILES): Cc1oc2c(C)c(C)c(OCc3ccccc3)c(C)c2c1CN1CCC[C@H]1COc1ccc(CC2SC(=O)NC2=O)cc1 (some centres not stated)
PG (Mus musculus [3]): inactive | TG (Mus musculus [4]): inactive

Structure (SMILES): Cc1c(C)c2c(c(C)c1OCc1ccccc1)C(CN(C)CCOc1ccc(/C=C3\SC(=O)NC3=O)cc1)C(C)(C)O2 (configuration not stated)
PG (Mus musculus [5]): 23% | Reduction (Mus musculus [6]): 23% | TG (Mus musculus [7]): inactive | Reduction (Mus musculus [8]): inactive

AUC(0-inf) [9]: 65000 ng·h/mL | Cmax [10]: 4300 ng/mL | k el [11]: 1.94e-05 s⁻¹ | half-life [12]: 10.1 h | Tmax [13]: 5 h | AUC(0-t) [14]: 53800 ng·h/mL
Structure (SMILES): Cc1c(C)c2c(c(C)c1OCc1ccccc1)C(CN1CCC[C@H]1COc1ccc(/C=C3\SC(=O)NC3=O)cc1)C(C)(C)O2.O=C(O)/C=C\C(=O)O (some centres not stated)
PG (Mus musculus [1]): 45% | TG (Mus musculus [2]): 42%

Structure (SMILES): Cc1c(C)c2c(c(C)c1OCc1ccccc1)C(CN1CCC[C@H]1COc1ccc(/C=C3\SC(=O)NC3=O)cc1)C(C)(C)O2.Cl (some centres not stated)
PG (Mus musculus [1]): 25% | Reduction (Mus musculus [6]): 25% | TG (Mus musculus [2]): 57% | Reduction (Mus musculus [15]): 57%

Structure (SMILES): Cc1c(C)c2c(c(C)c1O)C(CN(C)CCOc1ccc(CC3SC(=O)NC3=O)cc1)C(C)(C)O2 (configuration not stated)
PG (Mus musculus [5]): 19% | Reduction (Mus musculus [6]): 19%

Transactivation [16]: 0.28 fold | Fold activation [17]: 0.84 | Fold activation [19]: 0.28
Structure (SMILES): Cc1c(C)c2c(c(C)c1O)C(CN1CCC[C@H]1COc1ccc(/C=C3\SC(=O)NC3=O)cc1)C(C)(C)O2 (some centres not stated)
Reduction (Mus musculus [6]): 19% | TG (Mus musculus [4]): inactive | PG (Mus musculus [18]): 19% | Reduction (Mus musculus [8]): inactive

Structure (SMILES): Cc1c(C)c2c(c(C)c1OCc1ccccc1)C(COc1ccc(/C=C3\SC(=O)NC3=O)cc1)C(C)(C)O2 (configuration not stated)
PG (Mus musculus [5]): 10% | Reduction (Mus musculus [6]): 10% | Reduction (Mus musculus [20]): inactive | TG (Mus musculus [7]): inactive

Structure (SMILES): Cc1oc2c(C)c(C)c(OCc3ccccc3)c(C)c2c1CN1CCC[C@H]1COc1ccc(/C=C2\SC(=O)NC2=O)cc1
Reduction (Mus musculus [6]): 50% | TG (Mus musculus [4]): inactive | PG (Mus musculus [18]): 50% | Reduction (Mus musculus [8]): inactive

Structure (SMILES): Cc1c(C)c2c(c(C)c1OCc1ccccc1)C(CN1CCC[C@H]1COc1ccc(CC3SC(=O)NC3=O)cc1)C(C)(C)O2 (some centres not stated)
PG (Mus musculus [1]): 37% | Reduction (Mus musculus [6]): 48% and 37% | TG (Mus musculus [21]): 31% | TG (Mus musculus [2]): 22% | PG (Mus musculus [18]): 48% | Reduction (Mus musculus [15]): 31% and 22%

AUC (Rattus norvegicus [22]): 27400 ng·h/mL | Cmax [23]: 5470 ng/mL | AUC(0-inf) [9]: 27400 ng·h/mL | Transactivation [16]: 1.12 fold | half-life [25]: 4.01 h | Cmax [10]: 5470 ng/mL | k el [11]: 5.56e-05 s⁻¹ | half-life [12]: 4.01 h | k el [26]: 5.56e-05 s⁻¹ | Tmax [27]: 2.25 h | Tmax [13]: 2.25 h | AUC (Rattus norvegicus [29]): 25900 ng·h/mL | AUC(0-t) [14]: 25900 ng·h/mL
Structure (SMILES): Cc1c(C)c2c(c(C)c1O)CCC(C)(COc1ccc(CC3SC(=O)NC3=O)cc1)O2 (configuration not stated) [TROGLITAZONE]
PG (Mus musculus [5]): 26% | PG (Mus musculus [24]): inactive | Reduction (Mus musculus [6]): 26% | TG (Mus musculus [28]): inactive | TG (Mus musculus [30]): 50% | Reduction (Mus musculus [15]): 50%
